Data taken from ChEMBL document CHEMBL1121664, “(Acylaryloxy)acetic acid diuretics. 4. Indeno[5,4-b]furan-2-carboxylic acids” (1981).

Assays:
Pan troglodytes [1] = test: Compound was tested for the oral natriuretic activity in chimpanzee at the dose 5 mg/kg expressed as excretion rate in microequiv of Na+/min; assay type: functional
How it was run: (§1)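 GFR measured by iv pyrogen-free inulin. Inulin and urate clearances and Na+, K+, Cl- excretion rates measured by Auto Analyzer. Control values averaged over three 20-min periods. Compound given orally as aqueous solution via nasal catheter. Response is the mean of eight 15–20 min periods minus control, from single experiments.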

Rattus norvegicus [2] = test: Compound was tested for the oral natriuretic activity in female rats at the dose 27 mg/kg; mequiv of Na+ x 100 / cage; assay type: functional
How it was run: (§2)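 Female Charles River rats (150–170 g) were kept overnight on a sugar diet with water ad libitum. Compound was dosed po in a final vehicle of 4% DMF in water with Tween 80, alongside concurrent vehicle placebo. Rats were housed three per metabolism cage and urine was collected over 0–5 h. Na+ is reported as mequiv ×100 per cage, as the geometric mean of three cages per dose.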

Rattus norvegicus [3] = test: Compound was tested for the oral natriuretic activity in female rats at the dose 3 mg/kg; mequiv of Na+ x 100 / cage; assay type: functional; how it was run: as §2
Rattus norvegicus [4] = test: Compound was tested for the oral natriuretic activity in female rats at the dose 9 mg/kg; mequiv of Na+ x 100 / cage; assay type: functional; how it was run: as §2
Rattus norvegicus [5] = test: Compound was tested for the oral natriuretic activity in female rats at the dose 81 mg/kg; mequiv of Na+ x 100 / cage; assay type: functional; how it was run: as §2
[6] = Compound was tested for the ratio of clearance of urate to clearance of inulin levels at 5 mg/kg in Chimpanzee; assay type: functional; how it was run: as §1
Pan troglodytes [7] = test: Compound was tested for the oral natriuretic activity in chimpanzee at the dose 0.1 mg/kg expressed as excretion rate in microequiv of Na+/min; assay type: functional; how it was run: as §1
Pan troglodytes [8] = test: Compound was tested for the oral diuretic activity in chimpanzee at the dose 0.1 mg/kg expressed as excretion rate in microequiv of K+/min; assay type: functional, Urine; how it was run: as §1
Pan troglodytes [9] = test: Compound was tested for the oral diuretic activity in chimpanzee at the dose 0.1 mg/kg expressed as excretion rate in microequiv of Cl-/min; assay type: functional, Urine; how it was run: as §1
Pan troglodytes [10] = test: Compound was tested for the oral diuretic activity in chimpanzee at the dose 5 mg/kg expressed as excretion rate in microequiv of K+/min; assay type: functional, Urine; how it was run: as §1
Pan troglodytes [11] = test: Compound was tested for the oral diuretic activity in chimpanzee at the dose 5 mg/kg expressed as excretion rate in microequiv of Cl-/min; assay type: functional, Urine; how it was run: as §1
Pan troglodytes [12] = test: Compound was tested for the oral natriuretic activity in chimpanzee at 5 mg/kg by observing the excretion rates of sodium; µequiv of Na+/min

Row | SMILES | Excretion rate (Pan troglodytes [1]) | Excretion rate (Rattus norvegicus [2]) | Excretion rate (Rattus norvegicus [3]) | Excretion rate (Rattus norvegicus [4]) | Excretion rate (Rattus norvegicus [5]) | Ratio [6] | Excretion rate (Pan troglodytes [10]) | Excretion rate (Pan troglodytes [11]) | also measured
1 | CCC1C(=O)c2c(Cl)c(Cl)c3c(c2C1c1ccccc1)CC(C(=O)O)O3 (centres undefined) | 820 | 82 | 94 | 109 | 87 | 0.16 |  |  | 
2 | CCCC1Cc2c3c(c(C)c(C)c2C1=O)OC(C(=O)O)C3 (centres undefined) | 252 |  |  |  |  | 0.01 |  |  | 
3 | CCCC1Cc2c(c(C)c(C)c3oc(C(=O)O)cc23)C1=O (centres undefined) | 0 | 32 | 15 | 16 | 28 | 0.01 |  |  | 
4 | CC1(c2ccccc2)Cc2c3c(c(Cl)c(Cl)c2C1=O)O[C@H](C(=O)O)C3 (some centres undefined) |  | 281 | 189 | 267 | 388 | 0.09 |  |  | Excretion rate (Pan troglodytes [7]): 1305; Excretion rate (Pan troglodytes [8]): 88; Excretion rate (Pan troglodytes [9]): 1532
5 | CC1(C2CCCC2)Cc2c3c(c(Cl)c(Cl)c2C1=O)O[C@@H](C(=O)O)C3 (some centres undefined) | 437 | 279 | 127 | 223 | 340 | -0.04 | 63 | 614 | 
6 | O=C(O)COc1cc2c(c(Cl)c1Cl)C(=O)C1(CCCC1)C2 | 321 |  |  |  |  | 0.14 | 42 | 399 | 
7 | CC1(C2CCCC2)Cc2cc(OCC(=O)O)c(Cl)c(Cl)c2C1=O (centres undefined) | 425 |  |  |  |  | 0.2 | 64 | 367 | 
8 | O=C(O)[C@H]1Cc2c3c(c(Cl)c(Cl)c2O1)C(=O)C1(CCCC1)C3 (stereo in doubt; 4d) |  | 349 |  |  | 432 |  | 274 | 1990 | Excretion rate (Pan troglodytes [1]; 5 mg/kg): 1500; Excretion rate (Rattus norvegicus [3]; 3 mg/kg): 224; Excretion rate (Rattus norvegicus [4]; 9 mg/kg): 323; Ratio ([6]; 5 mg/kg): 0
9 | NS(=O)(=O)c1cc(C(=O)O)c(NCc2ccco2)cc1Cl [FUROSEMIDE] |  | 125 |  | 7 | 244 | -0.02 |  |  | Excretion rate (Pan troglodytes [12]): 1040 µequiv/min
10 | NS(=O)(=O)c1cc2c(cc1Cl)NCNS2(=O)=O [HYDROCHLOROTHIAZIDE] | 144 |  |  | 112 |  |  | 73 | 198 | 
11 | CC1(c2ccccc2)Cc2cc(OCC(=O)O)c(Cl)c(Cl)c2C1=O (centres undefined) [INDACRINONE] | 409 | 129 | 86 | 97 | 189 | 0.38 | 108 | 539 | 
12 | CCCN(CCC)S(=O)(=O)c1ccc(C(=O)O)cc1 [PROBENECID] |  |  |  |  |  | 0.05 |  |  | 
